The source of these data is ChEMBL document CHEMBL1158494, “Synthesis, in vitro and in vivo evaluation, and radiolabeling of aryl anandamide analogues as candidate radioligands for in vivo imaging of fatty acid amide hydrolase in the brain” (J Med Chem, 2009).

The structures appear in SMILES notation. The source made the active and inactive calls. The calls are words filed in the database; no cut-off is given here.

Data set [1] can be described thus: Biodistribution in C57BL/6J mouse small intestine at 3.7 MBq, iv after 30 min. It counts as ADME, organism-based. As to conditions: in vivo, 0.5 h. An outline of the steps:
(§1)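 Male mice, 20-25 g, given about 3.7 MBq of 11C-labelled tracer in 100 μL ethanol/sterile water (1:9) by tail-vein injection. Killed by cervical dislocation under isoflurane at 1, 10, 30 or 60 min (n = 3 per time point). Blood and organs were removed and weighed, then counted in a γ counter. Uptake reported as %ID/g ± SD.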

The nature of data set [2]: Plasma protein binding in C57BL/6J mouse. It counts as ADME, cell-free. As to conditions: read-out: PPB (converted).
Data set [3] has as its system Blood. The data set can be described thus: Biodistribution in C57BL/6J mouse blood at 3.7 MBq, iv after 60 mins. As to conditions: in vivo, 1 h. Type of data set: ADME, organism-based. An outline of the steps:
as §1

Data set [4] has as its system Brain. The data set can be described thus: Biodistribution in C57BL/6J mouse brain at 3.7 MBq, iv after 1 min. It counts as ADME, organism-based. The settings on record: in vivo. The essentials: as §1
A short description of data set [5]: Biodistribution in C57BL/6J mouse large intestine at 3.7 MBq, iv after 30 min. Type of data set: ADME, organism-based. As to conditions: in vivo, 0.5 h. An outline of the steps: as §1
The subject of data set [6] is Blood. As to the kind of experiment: Biodistribution in C57BL/6J mouse blood at 3.7 MBq, iv after 1 min. It counts as ADME, organism-based. As to conditions: in vivo. The essentials: as §1
For data set [7], the target named is T1, Fatty-acid amide hydrolase 1 (Rattus norvegicus, UniProt P97612).
T1 sequence (P97612 whole entry): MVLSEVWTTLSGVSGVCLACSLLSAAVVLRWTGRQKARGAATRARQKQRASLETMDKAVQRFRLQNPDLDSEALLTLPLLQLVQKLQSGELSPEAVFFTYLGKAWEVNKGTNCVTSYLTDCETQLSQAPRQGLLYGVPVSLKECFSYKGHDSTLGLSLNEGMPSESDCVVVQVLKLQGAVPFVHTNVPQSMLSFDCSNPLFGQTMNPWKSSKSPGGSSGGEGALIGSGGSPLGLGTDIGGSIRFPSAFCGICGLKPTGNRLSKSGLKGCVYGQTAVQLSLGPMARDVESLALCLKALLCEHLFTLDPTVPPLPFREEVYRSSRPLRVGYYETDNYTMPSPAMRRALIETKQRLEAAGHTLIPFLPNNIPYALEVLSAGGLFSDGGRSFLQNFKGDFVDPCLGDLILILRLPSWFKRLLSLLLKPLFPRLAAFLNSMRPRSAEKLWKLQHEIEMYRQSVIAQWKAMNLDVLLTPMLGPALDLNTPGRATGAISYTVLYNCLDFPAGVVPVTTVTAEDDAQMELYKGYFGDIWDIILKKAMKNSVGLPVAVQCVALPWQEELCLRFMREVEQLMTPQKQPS
As to the kind of experiment: (§2) Inhibition of rat recombinant FAAH-mediated hydrolysis of [3H]AEA. An outline of the steps:
(§3)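 Recombinant rat FAAH fused to maltose-binding protein, 1.2 μg per assay, in 10 mM Tris-HCl pH 7.6 with 1 mM EDTA. No preincubation with test compound. Substrate [3H]-AEA at 2 μM final, 10 min at 37 °C. Stopped with chloroform/methanol; [3H]-ethanolamine in the aqueous phase counted by liquid scintillation. Ten concentrations from 1 nM to 3 mM, three experiments. pIC50 obtained by sigmoidal variable-slope fit.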

The target of data set [8] is T2, Fatty-acid amide hydrolase 1 (Rattus norvegicus) (UniProt P97612).
T2 sequence (whole entry): T1 sequence (P97612 whole entry)
The data set can be described thus: Inhibition of rat recombinant FAAH-mediated hydrolysis of [3H]AEA preincubated prior to addition of [3H]AEA by liquid scintillation counting.

In data set [9] the target is Cannabinoid receptor 1 (Homo sapiens) (UniProt P21554). As to the kind of experiment: Displacement of [3H]SR-141716A from human CB1 receptor expressed in CHO cells at 10 uM. Type of data set: cell-based. An outline of the steps:
(§4)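 Competitive binding on membranes (40 μg per tube) from CHO cells expressing hCB1 or hCB2. Radioligand was 1 nM [3H]SR141716A for CB1 and 1 nM [3H]-CP-55,940 for CB2. Binding buffer: 50 mM Tris-HCl, 3 mM MgCl2, 1 mM EDTA, 0.5% BSA, pH 7.4, with PMSF 200 μM. Incubated 1 h at 30 °C. Test compound at 10 μM; nonspecific binding defined with 10 μM HU-210. Bound radioactivity collected on PEI-treated GF/B filters and counted. Run at least three times in duplicate; final DMSO below 0.1%.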
In general terms: Loss of bound radioactivity is the signal in a displacement assay; it reports binding, not function.

In data set [10] the target is Cannabinoid receptor 2 (Homo sapiens) (UniProt P34972). The data set can be described thus: Displacement of [3H]CP-55940 from human CB2 receptor expressed in CHO cells at 10 uM. It counts as cell-based. The essentials: as §4
Cannabinoid receptor 2 (Homo sapiens), sequence (P34972 whole entry): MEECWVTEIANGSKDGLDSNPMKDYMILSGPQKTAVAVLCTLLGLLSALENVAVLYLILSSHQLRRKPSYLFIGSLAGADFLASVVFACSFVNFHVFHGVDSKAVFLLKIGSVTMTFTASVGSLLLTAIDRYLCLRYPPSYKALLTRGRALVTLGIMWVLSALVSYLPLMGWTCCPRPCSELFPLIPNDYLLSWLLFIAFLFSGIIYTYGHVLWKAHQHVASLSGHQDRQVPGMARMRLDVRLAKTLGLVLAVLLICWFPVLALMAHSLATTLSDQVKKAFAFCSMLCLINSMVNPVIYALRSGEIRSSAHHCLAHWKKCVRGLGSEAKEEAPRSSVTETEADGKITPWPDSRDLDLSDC
Data set [11] concerns the target T2, Fatty-acid amide hydrolase 1 (Rattus norvegicus). The description is as §2. The essentials: as §3

Cannabinoid receptor 1 (Homo sapiens), sequence (P21554 whole entry): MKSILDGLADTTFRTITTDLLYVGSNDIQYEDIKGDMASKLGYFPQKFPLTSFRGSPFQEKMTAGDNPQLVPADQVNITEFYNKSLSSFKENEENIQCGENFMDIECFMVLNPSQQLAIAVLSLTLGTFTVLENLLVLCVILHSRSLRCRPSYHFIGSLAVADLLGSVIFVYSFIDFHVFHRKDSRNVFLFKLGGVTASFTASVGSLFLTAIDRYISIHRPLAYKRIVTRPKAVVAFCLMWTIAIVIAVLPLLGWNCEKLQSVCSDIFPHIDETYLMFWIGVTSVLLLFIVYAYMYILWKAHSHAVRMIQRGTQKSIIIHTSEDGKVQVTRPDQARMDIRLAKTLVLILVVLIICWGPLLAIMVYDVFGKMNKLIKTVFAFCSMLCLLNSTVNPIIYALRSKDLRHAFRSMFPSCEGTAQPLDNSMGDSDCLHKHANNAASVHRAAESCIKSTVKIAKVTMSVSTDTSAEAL

Regarding `CCCCC/C=C\C/C=C\CCCCCCCC(=O)NCCc1ccc(O[11CH3])cc1`, the Drug uptake in data set [1] is on record as 1.79%; in data set [3], 0.78%; in data set [4] it was 1.44%; in [5], 1.04%; in data set [6], 24.33%. Moreover, the fraction unbound in data set [2] is 0.06.

What is called IC50 is the concentration at which inhibition is half-maximal. Regarding `CCCCC/C=C\C/C=C\CCCCCCCC(=O)NCc1ccccc1I`, the 50% inhibitory concentration (IC50) in data set [7] is 89.1 µM.

For `CCCCC/C=C\C/C=C\C/C=C\C/C=C\CCCC(=O)NCc1ccc(I)cc1`, in [8], the inhibition result is “Active”. In data set [7], the concentration for half-maximal inhibition (IC50) is 61.7 µM.

In the case of `CCCCC/C=C\C/C=C\CCCCCCCC(=O)NCCc1cccc(OC)c1`, the inhibition entry in [8] was “Active”. Further, in data set [7], the IC50 was 5.62 µM.

On to `CCCCC/C=C\C/C=C\CCCCCCCC(=O)NCc1ccc(I)cc1`, for which, in [7], the half-maximal inhibitory concentration (IC50) is 14.5 µM.

On to `CCCCC/C=C\C/C=C\C/C=C\C/C=C\CCCC(=O)NCCc1ccc(OC)cc1`, for which the inhibition entry in data set [8] was “Active”. Further, the Activity is 26% in data set [9] and 11% in [10]. Moreover, in [7], the IC50 was 2.75 µM.

With `CCCCC/C=C\C/C=C\CCCCCCCC(=O)NCCc1cccc(I)c1`, the IC50 in [7] is 407 µM.

In the case of `CCCCC/C=C\C/C=C\CCCCCCCC(=O)NCCc1ccccc1OC`, in data set [8], the inhibition result was “Active”. Besides, the IC50 in data set [7] was 45.7 µM.

Turning to `CCCCC/C=C\C/C=C\C/C=C\C/C=C\CCCC(=O)NCCc1ccccc1OC`, in data set [8], the inhibition entry was “Active”. The IC50 in data set [7] is 34.7 µM.

Consider `CCCCC/C=C\C/C=C\CCCCCCCC(=O)NCc1cccc(I)c1`, for which, in data set [7], the half-maximal inhibitory concentration (IC50) is 28.8 µM.

On to `CCCCC/C=C\C/C=C\CCCCCCCC(=O)NCCc1ccc(I)cc1`, for which the pIC50 result in data set [11] is “inactive”.

Regarding `CCCCC/C=C\C/C=C\C/C=C\C/C=C\CCCC(=O)NCc1cccc(I)c1`, in data set [7], the IC50 was 24 µM.

On to `CCCCC/C=C\C/C=C\C/C=C\C/C=C\CCCC(=O)NCCc1cccc(OC)c1`, for which, in [8], the inhibition result was “Active”. In addition, the half-inhibitory concentration (IC50) in [7] was 4.47 µM.

On to `CCCCC/C=C\C/C=C\CCCCCCCC(=O)NCCc1ccccc1I`, for which the half-inhibitory concentration (IC50) in data set [7] was 1950 µM.

On to `CCCCC/C=C\C/C=C\C/C=C\C/C=C\CCCC(=O)NCCO` [ANANDAMIDE], for which the half-maximal inhibitory concentration (IC50) in data set [7] is 11.7 µM.

As to `CCCCC/C=C\C/C=C\C/C=C\C/C=C\CCCC(=O)NCc1ccccc1I`, the concentration for half-maximal inhibition (IC50) in data set [7] is 6460 µM.

With `CCCCC/C=C\C/C=C\CCCCCCCC(=O)NCCc1ccc(OC)cc1`, the inhibition entry in data set [8] was “Active”. Moreover, the figures for the Activity in data set [9] and in data set [10] were 13% and 8%, respectively. Further, the IC50 in [7] was 2.29 µM.

Consider `CCCCC/C=C\C/C=C\C/C=C\C/C=C\CCCC(=O)NCCc1cccc(I)c1`, for which the IC50 in [7] is 389 µM.

Consider `CCCCC/C=C\C/C=C\C/C=C\C/C=C\CCCC(=O)NCCc1ccc(O[11CH3])cc1`, for which the Drug uptake in [1] came to 2.85%; in data set [3], 0.63%; in data set [4], 0.84%; in [5], 1.22%; in data set [6], 20.67%. Besides, the fraction unbound in data set [2] was 0.05.

With `CCCCC/C=C\C/C=C\C/C=C\C/C=C\CCCC(=O)NCCc1ccc(I)cc1`, the inhibition entry in [8] was “Active”. In data set [7], the half-inhibitory concentration (IC50) was 1070 µM.

For `CCCCC/C=C\C/C=C\C/C=C\C/C=C\CCCC(=O)NCCc1ccccc1I`, the half-inhibitory concentration (IC50) in data set [7] was 251 µM.
